The values that follow come from PubChem BioAssay.

Test [1] in a line: Her2 expression decrease, cell viability multiplex – SKBR3 breast tumor cells, AlphaScreen, ATP viability, primary screen (AID 461;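 active = Her2 level under about 52% in both replicate screens, with viability over 70% of control, limit read from the data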;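 as to Her2 level: lower value means less Her2 protein in the cells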;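 as to viability: percent of carrier control wells set as 100% viability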). Particulars: SKBR3 Her2 protein level, 18-24 h, measured here: SKBR3 viability, ATP luminescence, at 10 µM. For orientation: Alpha assays give light when donor and acceptor beads are brought close together.
For test [2], the target named is Receptor tyrosine-protein kinase erbB-2 (Homo sapiens) (UniProt P04626). The description is as above. Conditions: 18-24 h, at 10 µM, stronger effect = lower value.
Test [3] in a line: reduced viability of SK-BR-3 breast cancer cells – cell-based, 24 h, human, pilot screen (AID 572;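 active = viability at or below 10% of carrier control in both of two separate runs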;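 also: compound exposure lasted between 18 and 24 h rather than exactly 24 h; 100% = carrier-treated control wells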). Conditions: SK-BR-3 viability, CellTiter-Glo luminescence, at 10 µM, stronger effect = lower value.
The nature of test [4]: HUVEC growth inhibition – cell-based, human, primary screen (AID 575;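 active = viability at or below 30% in both replicate assays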;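 also: 100% = median of untreated cell wells with 0.1% DMSO on each plate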). Conditions: HUVEC proliferation, CellTiter-Glo luminescence, 72 h; at 10 µM; stronger effect = lower value. The method, boiled down:
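material = primary HUVEC, no more than 12 passages | input = 1250 cells per well | controls = vehicle and MePR control wells | measured by = CTG luminescence | times = 72 h compound incubation | format = collagen-coated 384-well format | read-out = % viability vs DMSO wells | doses = single 10 µM dose, 0.1% DMSO, from 5x medium stock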
Background: Cellular ATP, detected with luciferase, serves as a proxy for viable cell number.

A short description of test [5]: H69AR cell proliferation blockers – human, duplicate replicates, primary screen (AID 580).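 Also: 100% = mean luminescence of untreated wells and 0% = no signal.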 Conditions: H69AR lung tumor cells viability, ATP luminescence, 72 h; at 10 µM; stronger effect = lower value.
A short description of test [6]: MRP1 drug-resistance reversers in H69AR cells – cell-based, doxorubicin co-treatment, pilot screen (AID 601;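 active = viability loss from added drug above about 55%, and viability with drug at most 40%, in both replicates, limit read from the data, passing the limit was not always enough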). Particulars: CellTiter-Glo, 72 h, at 10 µM; for differential viability (reversal): stronger effect = higher value.
Test [7] is described as follows: yeast transport mutant growth inhibition pilot in 384-well plates, post-Golgi transport modulator project (AID 636; in the data active = inhibition above about 31%). Conditions: absorbance 615 nm, about 18 h, stronger effect = higher value.
Test [8] is described as follows: growth suppression of yeast trafficking mutant, preliminary HTS, modulators of trafficking downstream of Golgi apparatus project, 1536-format plate, OD 615 nm (AID 637; in the data active = inhibition above about 30%). Particulars: yeast transport mutant growth, absorbance 615 nm, 18 h; stronger effect = higher value.
The mark [9] stands for this setting: H69AR cells + 2 uM doxorubicin, measured here: viability with 2 uM doxorubicin, stronger effect = lower value.
[10] abbreviates: H69AR cells, compound alone cytotoxicity.

The structures appear in SMILES notation. Calls of active or inactive are those of the source.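 The calls were made as follows, unless noted: active = viability at or under a set limit in both replicates, limit being median viability minus 3 SD (cut at about 48% in these data, passing the limit was not always enough); inconclusive = at or under the limit in just one replicate; inactive = at or above the limit in both replicates.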

Chain of Receptor tyrosine-protein kinase erbB-2 (Homo sapiens) (P04626 whole entry, looked up): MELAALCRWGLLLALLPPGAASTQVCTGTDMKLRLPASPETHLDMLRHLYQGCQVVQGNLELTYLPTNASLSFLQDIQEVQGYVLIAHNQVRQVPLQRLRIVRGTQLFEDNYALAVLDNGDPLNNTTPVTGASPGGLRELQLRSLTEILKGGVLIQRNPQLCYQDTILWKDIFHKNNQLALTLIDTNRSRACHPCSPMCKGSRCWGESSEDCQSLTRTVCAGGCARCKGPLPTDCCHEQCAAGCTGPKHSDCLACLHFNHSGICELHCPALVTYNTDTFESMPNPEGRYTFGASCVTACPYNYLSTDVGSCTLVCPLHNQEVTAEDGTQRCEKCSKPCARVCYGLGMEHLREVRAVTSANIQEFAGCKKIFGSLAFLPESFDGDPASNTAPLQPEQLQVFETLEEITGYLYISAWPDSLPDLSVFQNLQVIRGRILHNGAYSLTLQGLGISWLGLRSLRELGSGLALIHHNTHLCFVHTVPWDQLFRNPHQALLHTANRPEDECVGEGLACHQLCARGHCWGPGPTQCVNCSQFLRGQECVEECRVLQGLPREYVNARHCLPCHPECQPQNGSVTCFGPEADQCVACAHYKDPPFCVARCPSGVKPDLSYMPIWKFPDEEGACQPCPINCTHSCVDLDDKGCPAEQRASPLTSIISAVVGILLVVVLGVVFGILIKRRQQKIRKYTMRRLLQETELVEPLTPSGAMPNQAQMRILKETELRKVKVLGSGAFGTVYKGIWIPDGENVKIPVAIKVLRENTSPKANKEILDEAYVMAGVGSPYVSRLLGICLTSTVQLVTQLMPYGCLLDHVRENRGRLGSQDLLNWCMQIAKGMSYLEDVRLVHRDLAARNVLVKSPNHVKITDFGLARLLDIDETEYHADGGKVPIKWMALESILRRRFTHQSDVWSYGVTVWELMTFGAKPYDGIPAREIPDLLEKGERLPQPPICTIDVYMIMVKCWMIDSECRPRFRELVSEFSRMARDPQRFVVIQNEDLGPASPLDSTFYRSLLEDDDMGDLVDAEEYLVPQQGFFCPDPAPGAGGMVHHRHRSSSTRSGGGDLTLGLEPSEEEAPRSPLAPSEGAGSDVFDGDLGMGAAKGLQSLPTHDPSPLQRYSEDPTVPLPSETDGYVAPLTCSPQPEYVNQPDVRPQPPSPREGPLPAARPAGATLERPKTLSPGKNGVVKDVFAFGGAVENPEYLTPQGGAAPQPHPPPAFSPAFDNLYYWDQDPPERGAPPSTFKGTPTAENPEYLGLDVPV

One may read the viability as a read-out of living cells in per cent, often relative to untreated cells. A word on the inhibition: it is the drop in the measured response relative to a control, in per cent. `CC(NC(=O)Nc1nccs1)(C(F)(F)F)C(F)(F)F`: the viability is 102% in test [1]; 102% (inactive) in test [3]; 103% (inactive) in test [4]; 99.7% (inactive) in test [5]; 96.2% in test [6] (setting [9]); 99.7% in test [6] (setting [10]). In addition, the Her2 level in test [2] is 83.5% (inactive). Further, the differential viability (reversal) in test [6] (H69AR cells + 2 uM doxorubicin) is 3.42% (inactive). The figures for the inhibition in test [7] and in test [8] were -7.26% (inactive) and -6.51% (inactive), respectively.
Turning to `CCOCCCNc1ncnc2c1[nH]c1ccccc12`, the viability in test [1] is 99%; in test [3], 99% (inactive); in test [4], 89.5% (inactive); in test [5] it was 90.3% (inactive); in test [6] (setting [9]), 104%; in test [6] (setting [10]), 90.3%. For the same compound, the Her2 level in test [2] was 96.5% (inactive). The differential viability (reversal) in test [6] (H69AR cells + 2 uM doxorubicin) is -13.3% (inactive). For the same compound, the values for the inhibition in test [7] and in test [8] were -2.63% (inactive) and 1.31% (inactive), respectively.
Turning to `CC1CCN(C(=O)CSc2nc3ccccc3[nH]2)CC1`, the viability is 82% in test [1]; 82% (inactive) in test [3]; 91.8% (inactive) in test [4]; 109% (inactive) in test [5]; 94.6% in test [6] (setting [9]); 109% in test [6] (setting [10]). Also, the Her2 level in test [2] was 99.5% (inactive). Besides, the differential viability (reversal) in test [6] (H69AR cells + 2 uM doxorubicin) is 14.7% (inactive). The inhibition in test [7] was 0.26% (inactive); in test [8] it was 6% (inactive).
Take `COc1ccccc1N1CCN(C(=O)c2ccc(CS(=O)(=O)c3ccccc3OC)o2)CC1`: the viability in test [1] was 90.5%; in test [3] it was 90.5% (inactive); in test [4], 85.1% (inactive); in test [5], 76.2% (inactive); in test [6] (setting [9]), 88.1%; in test [6] (setting [10]), 76.2%. In addition, the Her2 level in test [2] is 104% (inactive). In addition, in test [6] (H69AR cells + 2 uM doxorubicin), the differential viability (reversal) is -11.9% (inactive). In addition, the inhibition in test [7] was -5.39% (inactive); in test [8] it was -0.32% (inactive).
With `Cc1ccc(NC(=O)CCN2CCc3ccccc3C2)cc1`, the viability was 91.5% in test [1]; 91.5% (inactive) in test [3]; 109% (inactive) in test [4]; 99.7% (inactive) in test [5]; 101% in test [6] (setting [9]); 99.7% in test [6] (setting [10]). In addition, the Her2 level in test [2] is 92.5% (inactive). Besides, the differential viability (reversal) in test [6] (H69AR cells + 2 uM doxorubicin) was -0.975% (inactive). The inhibition in test [7] was -5.21% (inactive); in test [8], -4.92% (inactive).
In the case of `N#Cc1nc(COc2ccccc2)oc1NCCCn1ccnc1`, the viability was 104% in test [1]; 104% (inactive) in test [3]; 96.5% (inactive) in test [4]; 112% (inactive) in test [5]; 107% in test [6] (setting [9]); 112% in test [6] (setting [10]). Further, in test [2], the Her2 level is 103% (inactive). Also, in test [6] (H69AR cells + 2 uM doxorubicin), the differential viability (reversal) was 5.22% (inactive). Further, the inhibition is -0.39% (inactive) in test [7] and 5.56% (inactive) in test [8].
In the case of `Cc1ccc2nc(NCCCN3CCOCC3)c(C=NCCCN3CCOCC3)c(=O)n2c1`, the viability is 102% in test [1]; 102% (inactive) in test [3]; 99.1% (inactive) in test [4]; 81.9% (inactive) in test [5]; 86.6% in test [6] (setting [9]); 81.9% in test [6] (setting [10]). Moreover, the Her2 level in test [2] is 84% (inactive). Also, the differential viability (reversal) in test [6] (H69AR cells + 2 uM doxorubicin) is -4.68% (inactive). The inhibition in test [7] was -0.39% (inactive); in test [8], -12% (inactive).
Turning to `CCOc1ccc(NC(=O)CSc2nnnn2CC(=O)O)cc1`, the viability in test [1] was 104%; in test [3], 104% (inactive); in test [4], 96% (inactive); in test [5], 95.7% (inactive); in test [6] (setting [9]) it was 99.8%; in test [6] (setting [10]), 95.7%. Further, in test [2], the Her2 level was 98% (inactive). For the same compound, the differential viability (reversal) in test [6] (H69AR cells + 2 uM doxorubicin) is -4.13% (inactive). In addition, the inhibition in test [7] is -3.16% (inactive); in test [8], -5.65% (inactive).
Regarding `Nc1nnc(SCC(=O)N2CCc3ccccc32)n1-c1ccccc1`, the viability in test [1] is 102%; in test [3] it was 102% (inactive); in test [4] it was 82% (inactive); in test [5] it was 101% (inactive); in test [6] (setting [9]), 94.5%; in test [6] (setting [10]), 101%. Moreover, in test [2], the Her2 level was 80% (inactive). Further, in test [6] (H69AR cells + 2 uM doxorubicin), the differential viability (reversal) was 6.62% (inactive). Further, the inhibition in test [7] was -4.8% (inactive); in test [8], 0.32% (inactive).
On to `CCOC(=O)c1c(C)[nH]c(C(=O)COC(=O)C2CC2C)c1C` (stereo not given), for which the viability in test [1] was 117%; in test [3], 117% (inactive); in test [4], 99.4% (inactive); in test [5] it was 102% (inactive); in test [6] (setting [9]), 85.8%; in test [6] (setting [10]) it was 102%. Also, the Her2 level in test [2] was 116% (inactive). Also, the differential viability (reversal) in test [6] (H69AR cells + 2 uM doxorubicin) is 15.7% (inactive). Besides, the inhibition in test [7] was -4.93% (inactive); in test [8], 0.48% (inactive).
Take `O=C(OCC(=O)N1CCc2ccccc21)C1=COCCO1`: the viability is 89.5% in test [1]; 89.5% (inactive) in test [3]; 88.4% (inactive) in test [4]; 86.1% (inactive) in test [5]; 67.9% in test [6] (setting [9]); 86.1% in test [6] (setting [10]). Also, the Her2 level in test [2] is 90% (inactive). Besides, in test [6] (H69AR cells + 2 uM doxorubicin), the differential viability (reversal) was 18.2% (inactive). The inhibition in test [7] is -4.94% (inactive); in test [8] it was -0.32% (inactive).
As to `CCOc1ccc(CN2C(=O)c3ccccc3C2C(=O)NCc2cccnc2)cc1` (stereo not given), the viability was 96% in test [1]; 96% (inactive) in test [3]; 86.6% (inactive) in test [4]; 98.8% (inactive) in test [5]; 97% in test [6] (setting [9]); 98.8% in test [6] (setting [10]). Besides, the Her2 level in test [2] was 96.5% (inactive). Also, in test [6] (H69AR cells + 2 uM doxorubicin), the differential viability (reversal) is 1.78% (inactive). Also, the inhibition is -0.91% (inactive) in test [7] and -3.02% (inactive) in test [8].
For the compound `C=CCn1c(SCC(=O)c2cc(C)n(C(C)COC)c2C)nc2sc(C)c(C)c2c1=O` (stereo not given), the viability in test [1] was 97.5%; in test [3], 97.5% (inactive); in test [4] it was 68.2% (inactive); in test [5], 82.8% (inactive); in test [6] (setting [9]), 21.9%; in test [6] (setting [10]), 82.8%. The Her2 level in test [2] is 77% (inactive). Besides, the differential viability (reversal) in test [6] (H69AR cells + 2 uM doxorubicin) was 60.8% (active). In addition, the values for the inhibition in test [7] and in test [8] were -8.77% (inactive) and -4.6% (inactive), respectively.
As to `O=C(NCN1CCCCC1)c1cnccn1`, the viability is 95.5% in test [1]; 95.5% (inactive) in test [3]; 103% (inactive) in test [4]; 89.9% (inactive) in test [5]; 106% in test [6] (setting [9]); 89.9% in test [6] (setting [10]). The Her2 level in test [2] was 86% (inactive). Further, in test [6] (H69AR cells + 2 uM doxorubicin), the differential viability (reversal) is -16.5% (inactive). The inhibition is -2.47% (inactive) in test [7] and -1.15% (inactive) in test [8].
For the compound `Cc1ccc(NC(=O)Cn2cccc2)cc1Cl`, the viability is 94% in test [1]; 94% (inactive) in test [3]; 98.5% (inactive) in test [4]; 96.3% (inactive) in test [5]; 78.5% in test [6] (setting [9]); 96.3% in test [6] (setting [10]). Further, the Her2 level in test [2] is 85% (inactive). Further, the differential viability (reversal) in test [6] (H69AR cells + 2 uM doxorubicin) is 17.9% (inactive). In addition, the inhibition in test [7] is -5.95% (inactive); in test [8], -3.67% (inactive).
